Experimental findings from PMC10580023 (RSC Advances, 2023) are described below.

Holding throughout (assay type): cell-based
Data set [1] has as its system RAW 264.7 cells. Description: TNF-α secretion by ELISA in LPS-stimulated macrophages. The settings on record: pre-treatment 24 h, then LPS 1 μg mL^−1 for 4 h; ELISA of supernatant. In general terms: ELISA stands for enzyme-linked immunosorbent assay.
Data set [2] concerns RAW 264.7 cells. Description: Intracellular ROS by DCFH-DA probe in LPS-stimulated macrophages. The conditions noted are these: Mus musculus, RAW264.7, read-out: ROS inhibition rate. Put shortly: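 RAW 264.7 macrophages (DMEM/10% FBS, 37 °C, 5% CO₂) pre-treated with test compound for 24 h, then stimulated with LPS 1 μg mL⁻¹ for 4 h. Cells harvested, loaded with DCFH-DA for 30 min at 37 °C in the dark, and washed three times with PBS. DCF fluorescence read on a multimode imaging reader and […]. Mean ± SD of three independent experiments.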

Data set [3] concerns RAW 264.7 cells. As to the kind of experiment: CCK-8 cell viability. Summed up: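 Mouse RAW 264.7 macrophages (passage ≤30) grown in DMEM with 10% FBS and 1% antibiotic-antimycotic at 37 °C under 5% CO₂. Seeded at 10⁵ per well and left overnight. Exposed to test compound at 0–200 μM for 24 h. Viability read with a CCK-8 kit as % cell viability; IC50 calculated by curve fitting. Mean ± SD of three independent experiments.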

Data set [4] deals with RAW 264.7 cells. As to the kind of experiment: IL-6 secretion by ELISA in LPS-stimulated macrophages. The settings on record: pre-treatment 24 h, then LPS 1 μg mL^−1 for 4 h; ELISA of supernatant. Put shortly:
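RAW 264.7 macrophages (within passage 30) grown in DMEM with 10% FBS and 1% antibiotic-antimycotic at 37 °C, 5% CO2. Test compound at 25, 50 and 100 μM (legend: 0, 25, 50 μM) for 24 h, then LPS 1 μg mL⁻¹ for 4 h. Supernatant IL-6 measured by commercial ELISA kit. Three independent experiments, mean ± SD, compared with the LPS group.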

As for `C=C(C[C@@H]1CCOc2ccc(C)cc21)c1ccccc1` [3ac], the “Prevention of LPS-induced TNF-α secretion” value in the data set on RAW 264.7 cells [1] is “no effect”. Moreover, in the data set on RAW 264.7 cells [2], the inhibition at 25 µM was -24% and the inhibition at 50 µM stood at 23%.
Take `C=C(C[C@@H]1CCOc2ccccc21)c1ccc(C)cc1` [3aj]: the “Cytotoxicity (in words)” value in the data set on RAW 264.7 cells [3] is recorded as “little cytotoxicity”. In addition, the “Prevention of LPS-induced IL-6 secretion” value with RAW 264.7 cells [4] was “able to prevent LPS-induced IL-6 secretion”.
Consider `C=C(C[C@@H]1CCOc2ccccc21)c1ccc(Cl)cc1` [3al], for which the “Prevention of LPS-induced IL-6 secretion” value in the data set with RAW 264.7 cells [4] was “able to prevent LPS-induced IL-6 secretion”.
Take `C=C(C[C@@H]1CCOc2ccccc21)c1ccccc1C` [3am]: the inhibition at 50 µM with RAW 264.7 cells [2] stood at 29%.
On to `C=C(C[C@@H]1CCSc2ccc(OC)cc21)c1ccccc1` [3aw], for which the “Prevention of LPS-induced IL-6 secretion” value with RAW 264.7 cells [4] is reported as “able to prevent LPS-induced IL-6 secretion”.
Take `C=C(C[C@@H]1CCSc2ccc(C)cc21)c1ccccc1` [3ax]: the “Prevention of LPS-induced TNF-α secretion” value with RAW 264.7 cells [1] is given as “no effect”. For the same molecule, in the data set with RAW 264.7 cells [2], the inhibition at 25 µM came to 32% and the inhibition at 50 µM was 49%.
`C=C(C[C@@H]1CCSc2ccccc21)c1ccccc1C` [3bd]: in the data set with RAW 264.7 cells [2], the inhibition at 50 µM worked out at 52%.
Take `Cc1c(C)c2c(c(C)c1O)CCC(C)(C(=O)O)O2` (centres unmarked) [Trolox, reference compound]: in the data set on RAW 264.7 cells [2], the inhibition at 25 µM was -3% and the inhibition at 50 µM came to 20%.

As a reminder, the inhibition is the change of the read-out against control, counted positive when it falls.
